The source of these data is ChEMBL document CHEMBL2157935, “Synthesis and properties of cationic 2'-O-[N-(4-aminobutyl)carbamoyl] modified oligonucleotides” (Bioorg Med Chem Lett, 2012).

Structures are written as SMILES.

Broadly, the ΔTm is the shift of the melting midpoint relative to a reference.

Data set [1] deals with Nucleic Acid. As to the kind of experiment: Binding affinity to RNA 3'-CAUGGAAAGGCC-5' assessed as melting temperature. It is filed as nucleic-acid assay.
The subject of data set [2] is Nucleic Acid. In words: Binding affinity to RNA 3'-CAUGGGAAGGCC-5' assessed as melting temperature. It is filed as nucleic-acid assay.
The test system of data set [3] is Nucleic Acid. In words: Binding affinity to RNA 3'-CAUGGCAAGGCC-5' assessed as melting temperature. Format: nucleic-acid assay.
Data set [4] concerns Nucleic Acid. In words: Binding affinity to RNA 3'-CAUGGUAAGGCC-5' assessed as melting temperature. Format: nucleic-acid assay.
For data set [5], the system named is Nucleic Acid. In words: Binding affinity to RNA 3'-CAUGGAAAGGCC-5' assessed as change in melting temperature. It is filed as nucleic-acid assay.
Data set [6] in a line: Chemical stability in presence of snake venom phosphodiesterase at 50 uM and pH 8.4. Format: physicochemical. The conditions noted are these: buffer. A digest of the protocol:
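Oligonucleotides (50 μM) incubated at 37 °C in 50 mM Tris-HCl (pH 8.5) with 72 mM NaCl, 14 mM MgCl2 and 2.5 × 10^-4 U/ml snake venom phosphodiesterase; hydrolysis followed over time.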

For `CO[C@@H]1[C@H](OP(=O)(O)OC[C@H]2O[C@@H](n3ccc(=O)[nH]c3=O)[C@H](OC)[C@@H]2OP(=O)(O)OC[C@H]2O[C@@H](n3ccc(=O)[nH]c3=O)[C@H](OC)[C@@H]2OP(=O)(O)OC[C@H]2O[C@@H](n3ccc(=O)[nH]c3=O)[C@H](OC(N)=O)[C@@H]2OP(=O)(O)OC[C@H]2O[C@@H](n3ccc(N)nc3=O)[C@H](OC)[C@@H]2OP(=O)(O)OC[C@H]2O[C@@H](n3ccc(N)nc3=O)[C@H](OC)[C@@H]2OP(=O)(O)OC[C@H]2O[C@@H](n3cnc4c(=O)[nH]c(N)nc43)[C@H](OC)[C@@H]2OP(=O)(O)OC[C@H]2O[C@@H](n3cnc4c(=O)[nH]c(N)nc43)[C@H](OC)[C@@H]2O)[C@@H](COP(=O)(O)O[C@H]2[C@@H](OC)[C@H](n3ccc(N)nc3=O)O[C@@H]2COP(=O)(O)O[C@H]2[C@@H](OC)[C@H](n3cnc4c(N)ncnc43)O[C@@H]2COP(=O)(O)O[C@H]2[C@@H](OC(N)=O)[C@H](n3ccc(=O)[nH]c3=O)O[C@@H]2COP(=O)(O)O[C@H]2[C@@H](OC)[C@H](n3cnc4c(=O)[nH]c(N)nc43)O[C@@H]2CO)O[C@H]1n1ccc(N)nc1=O`, the Tm in data set [1] came out at 47 °C.
Turning to `CO[C@@H]1[C@H](OP(=O)(O)OC[C@H]2O[C@@H](n3ccc(=O)[nH]c3=O)[C@H](OC)[C@@H]2OP(=O)(O)OC[C@H]2O[C@@H](n3ccc(=O)[nH]c3=O)[C@H](OC)[C@@H]2OP(=O)(O)OC[C@H]2O[C@@H](n3ccc(=O)[nH]c3=O)[C@H](OC)[C@@H]2OP(=O)(O)OC[C@H]2O[C@@H](n3ccc(N)nc3=O)[C@H](OC)[C@@H]2OP(=O)(O)OC[C@H]2O[C@@H](n3ccc(N)nc3=O)[C@H](OC)[C@@H]2OP(=O)(O)OC[C@H]2O[C@@H](n3cnc4c(=O)[nH]c(N)nc43)[C@H](OC)[C@@H]2OP(=O)(O)OC[C@H]2O[C@@H](n3cnc4c(=O)[nH]c(N)nc43)[C@H](OC)[C@@H]2O)[C@@H](COP(=O)(O)O[C@H]2[C@@H](OC)[C@H](n3ccc(N)nc3=O)O[C@@H]2COP(=O)(O)O[C@H]2[C@@H](OC)[C@H](n3cnc4c(N)ncnc43)O[C@@H]2COP(=O)(O)O[C@H]2[C@@H](OC)[C@H](n3ccc(=O)[nH]c3=O)O[C@@H]2COP(=O)(O)O[C@H]2[C@@H](OC)[C@H](n3cnc4c(=O)[nH]c(N)nc43)O[C@@H]2CO)O[C@H]1n1ccc(N)nc1=O`, the Tm worked out at 63 °C in data set [2], 57 °C in data set [3] and 58 °C in data set [4].
On to `CO[C@@H]1[C@H](OP(=O)(O)OC[C@H]2O[C@@H](n3ccc(=O)[nH]c3=O)[C@H](OC(=O)NCCCCN)[C@@H]2OP(=O)(O)OC[C@H]2O[C@@H](n3ccc(=O)[nH]c3=O)[C@H](OC)[C@@H]2OP(=O)(O)OC[C@H]2O[C@@H](n3ccc(=O)[nH]c3=O)[C@H](OC(=O)NCCCCN)[C@@H]2OP(=O)(O)OC[C@H]2O[C@@H](n3ccc(N)nc3=O)[C@H](OC)[C@@H]2OP(=O)(O)OC[C@H]2O[C@@H](n3ccc(N)nc3=O)[C@H](OC)[C@@H]2OP(=O)(O)OC[C@H]2O[C@@H](n3cnc4c(=O)[nH]c(N)nc43)[C@H](OC)[C@@H]2OP(=O)(O)OC[C@H]2O[C@@H](n3cnc4c(=O)[nH]c(N)nc43)[C@H](OC)[C@@H]2O)[C@@H](COP(=O)(O)O[C@H]2[C@@H](OC)[C@H](n3ccc(N)nc3=O)O[C@@H]2COP(=O)(O)O[C@H]2[C@@H](OC)[C@H](n3cnc4c(N)ncnc43)O[C@@H]2COP(=O)(O)O[C@H]2[C@@H](OC)[C@H](n3ccc(=O)[nH]c3=O)O[C@@H]2COP(=O)(O)O[C@H]2[C@@H](OC)[C@H](n3cnc4c(=O)[nH]c(N)nc43)O[C@@H]2CO)O[C@H]1n1ccc(N)nc1=O`, for which, in data set [5], the ΔTm amounted to 18 °C. In addition, the Tm in data set [1] came to 61 °C.
As to `CO[C@@H]1[C@H](OP(=O)(O)OC[C@H]2O[C@@H](n3ccc(=O)[nH]c3=O)[C@H](OC(=O)NCCCCN)[C@@H]2OP(=O)(O)OC[C@H]2O[C@@H](n3ccc(=O)[nH]c3=O)[C@H](OC)[C@@H]2OP(=O)(O)OC[C@H]2O[C@@H](n3ccc(=O)[nH]c3=O)[C@H](OC)[C@@H]2OP(=O)(O)OC[C@H]2O[C@@H](n3ccc(N)nc3=O)[C@H](OC)[C@@H]2OP(=O)(O)OC[C@H]2O[C@@H](n3ccc(N)nc3=O)[C@H](OC)[C@@H]2OP(=O)(O)OC[C@H]2O[C@@H](n3cnc4c(=O)[nH]c(N)nc43)[C@H](OC)[C@@H]2OP(=O)(O)OC[C@H]2O[C@@H](n3cnc4c(=O)[nH]c(N)nc43)[C@H](OC)[C@@H]2O)[C@@H](COP(=O)(O)O[C@H]2[C@@H](OC)[C@H](n3ccc(N)nc3=O)O[C@@H]2COP(=O)(O)O[C@H]2[C@@H](OC)[C@H](n3cnc4c(N)ncnc43)O[C@@H]2COP(=O)(O)O[C@H]2[C@@H](OC)[C@H](n3ccc(=O)[nH]c3=O)O[C@@H]2COP(=O)(O)O[C@H]2[C@@H](OC)[C@H](n3cnc4c(=O)[nH]c(N)nc43)O[C@@H]2CO)O[C@H]1n1ccc(N)nc1=O`, the Tm in data set [2] turned out to be 68 °C; in data set [1], 69 °C; in data set [3] it was 57 °C; in data set [4] it was 59 °C. Further, the ΔTm in data set [5] amounted to 4 °C.
Take `CO[C@@H]1[C@H](OP(=O)(O)OC[C@H]2O[C@@H](n3ccc(=O)[nH]c3=O)[C@H](OC(N)=O)[C@@H]2OP(=O)(O)OC[C@H]2O[C@@H](n3ccc(=O)[nH]c3=O)[C@H](OC)[C@@H]2OP(=O)(O)OC[C@H]2O[C@@H](n3ccc(=O)[nH]c3=O)[C@H](OC(N)=O)[C@@H]2OP(=O)(O)OC[C@H]2O[C@@H](n3ccc(N)nc3=O)[C@H](OC)[C@@H]2OP(=O)(O)OC[C@H]2O[C@@H](n3ccc(N)nc3=O)[C@H](OC)[C@@H]2OP(=O)(O)OC[C@H]2O[C@@H](n3cnc4c(=O)[nH]c(N)nc43)[C@H](OC)[C@@H]2OP(=O)(O)OC[C@H]2O[C@@H](n3cnc4c(=O)[nH]c(N)nc43)[C@H](OC)[C@@H]2O)[C@@H](COP(=O)(O)O[C@H]2[C@@H](OC)[C@H](n3ccc(N)nc3=O)O[C@@H]2COP(=O)(O)O[C@H]2[C@@H](OC)[C@H](n3cnc4c(N)ncnc43)O[C@@H]2COP(=O)(O)O[C@H]2[C@@H](OC)[C@H](n3ccc(=O)[nH]c3=O)O[C@@H]2COP(=O)(O)O[C@H]2[C@@H](OC)[C@H](n3cnc4c(=O)[nH]c(N)nc43)O[C@@H]2CO)O[C@H]1n1ccc(N)nc1=O`: the Tm in data set [1] was 43 °C.
As to `Cc1cn([C@H]2C[C@H](O)[C@@H](COP(=O)(O)O[C@H]3[C@@H](OC(=O)NCCCCN)[C@H](n4ccc(=O)[nH]c4=O)O[C@@H]3COP(=O)(O)O[C@H]3[C@@H](OC(=O)NCCCCN)[C@H](n4ccc(=O)[nH]c4=O)O[C@@H]3CO)O2)c(=O)[nH]c1=O`, the Stability result in data set [6] is given as “Stable”.
Regarding `CO[C@@H]1[C@H](OP(=O)(O)OC[C@H]2O[C@@H](n3ccc(=O)[nH]c3=O)[C@H](OC)[C@@H]2OP(=O)(O)OC[C@H]2O[C@@H](n3ccc(=O)[nH]c3=O)[C@H](OC)[C@@H]2OP(=O)(O)OC[C@H]2O[C@@H](n3ccc(=O)[nH]c3=O)[C@H](OC(=O)NCCCCN)[C@@H]2OP(=O)(O)OC[C@H]2O[C@@H](n3ccc(N)nc3=O)[C@H](OC)[C@@H]2OP(=O)(O)OC[C@H]2O[C@@H](n3ccc(N)nc3=O)[C@H](OC)[C@@H]2OP(=O)(O)OC[C@H]2O[C@@H](n3cnc4c(=O)[nH]c(N)nc43)[C@H](OC)[C@@H]2OP(=O)(O)OC[C@H]2O[C@@H](n3cnc4c(=O)[nH]c(N)nc43)[C@H](OC)[C@@H]2O)[C@@H](COP(=O)(O)O[C@H]2[C@@H](OC)[C@H](n3ccc(N)nc3=O)O[C@@H]2COP(=O)(O)O[C@H]2[C@@H](OC)[C@H](n3cnc4c(N)ncnc43)O[C@@H]2COP(=O)(O)O[C@H]2[C@@H](OC(=O)NCCCCN)[C@H](n3ccc(=O)[nH]c3=O)O[C@@H]2COP(=O)(O)O[C@H]2[C@@H](OC)[C@H](n3cnc4c(=O)[nH]c(N)nc43)O[C@@H]2CO)O[C@H]1n1ccc(N)nc1=O`, in data set [5], the ΔTm is 14 °C. In addition, the Tm in data set [1] stood at 61 °C.
